Key:
V79 [1] = assay: In vitro concentration required to kill 50% of the aerobic cells; format: functional, Cricetulus griseus
V79 [2] = assay: In vitro concentration required to kill hypoxic cells V79-379A cells; format: functional, Cricetulus griseus
[3] = Hypoxic cytotoxic ratios of the concentration required to kill 50% of the aerobic cells and concentration required to kill hypoxic cells; format: cell-based, Cricetulus griseus; conditions: chinese hamster, V79 cells; read-out: HCR
Mus musculus [4] = assay: compound was evaluated in vivo in mice bearing [RIF-1] tumor cells at 20 mg kg-1 drug dose. MTD is the […].; format: functional
Mus musculus [5] = assay: compound was evaluated in vivo in mice bearing [KHT] tumor cells at 90 mg kg-1 drug dose. MTD is the […].; format: functional
Mus musculus [6] = assay: compound was evaluated in vivo in mice bearing [KHT] tumor cells for the relative surviving fraction of cells at 90 mg kg-1 drug dose.; format: functional
Outline: (§1)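 Mice bearing RIF-1 or KHT murine sarcomas. Maximum tolerated dose (MTD) established for each drug. Drug given alone at MTD, or at 20 or 50 mg kg-1 combined with a single X-ray dose: 15 Gy for RIF-1, 10 Gy for KHT. Radiation dose chosen to kill most oxic tumor cells. Read-out was tumor cell surviving fraction relative to untreated control, reported as mean.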

Mus musculus [7] = assay: compound was evaluated in vivo in mice bearing [RIF-1] tumor cells for the relative surviving fraction of cells at 90 mg kg-1 drug dose.; format: functional; outline: as §1
Mus musculus [8] = assay: compound was evaluated in vivo in mice bearing [RIF-1] tumor cells for the relative surviving fraction of cells at 50 mg kg-1 drug dose.; format: functional; outline: as §1
Mus musculus [9] = assay: compound was evaluated in vivo in mice bearing [RIF-1] tumor cells at 50 mg kg-1 drug dose. MTD is the […].; format: functional
Mus musculus [10] = assay: compound was evaluated in vivo in mice bearing [KHT] tumor cells at 50 mg kg-1 drug dose. MTD is the […].; format: functional
Mus musculus [11] = assay: compound was evaluated in vivo in mice bearing [KHT] tumor cells for the relative surviving fraction of cells at 20 mg kg-1 drug dose.; format: functional; outline: as §1
Mus musculus [12] = assay: compound was evaluated in vivo in mice bearing [RIF-1] tumor cells 90 mg kg-1 drug dose. MTD is the […].; format: functional
Mus musculus [13] = assay: compound was evaluated in vivo in mice bearing [RIF-1] tumor cells for the relative surviving fraction of cells at 20 mg kg-1 drug dose.; format: functional; outline: as §1
Mus musculus [14] = assay: compound was evaluated in vivo in mice bearing [KHT] tumor cells for the relative surviving fraction of cells at 50 mg kg-1 drug dose.; format: functional; outline: as §1
Mus musculus [15] = assay: compound was evaluated in vivo in mice bearing [KHT] tumor cells at 20 mg kg-1 drug dose. MTD is the […].; format: functional
Mus musculus [16] = assay: compound was evaluated in vivo in mice bearing [RIF-1] murine sarcoma tumor cells at 100 mgkg-1 drug dose. MTD is the […].; format: functional
Mus musculus [17] = assay: compound was evaluated in vivo mice bearing [RIF-1] murine sarcoma tumor cells at 100 mgkg-1 drug dose. MTD is the […].; format: functional
Mus musculus [18] = assay: compound was evaluated in vivo in mice bearing [KHT] murine sarcoma tumor cells at 100 mg kg-1 drug dose. MTD is the […].; format: functional
Mus musculus [19] = assay: compound was were evaluated in vivo in mice bearing [KHT] murine sarcoma tumor cells at 100 mg kg-1 drug dose. MTD is the […].; format: functional
[20] = hypoxic cytotoxic ratios (HCR) of the concentration required to kill 50% of the aerobic cells and concentration required to kill hypoxic cells; conditions: read-out: HCR
V79 [21] = assay: In vitro concentration required to kill 50% of the aerobic cells under the conditions of the assay; format: functional, Cricetulus griseus
V79 [22] = assay: In vitro concentration required to kill hypoxic cells V79-379A cells was determined for all the compounds using the MTT(3-(4,5-dimethylthiazol-2-y1)-2,5-diphenyl-2H-tetrazolium bromide) assay; format: functional, Cricetulus griseus

Row | Compound | C50 (V79 [1]) [µM] | C50 (V79 [2]) [µM] | selectivity ratio [3] | further results
1 | CC1CN1C1=CC(=O)c2c(c(CO)c(C3CC3)n2C)C1=O (stereo not drawn) | 130 | 5.6 | 23.4 | –
2 | COC1=CC(=O)c2c(c(CO)c(C3CCCCC3)n2C)C1=O | 122.4 | 20.5 | 6 | –
3 | NC(=O)OCc1c2c(n3c1C1CC1C3)C(=O)C=C(N1CC1)C2=O (stereo not drawn) | 0.003 | 0.003 | – | –
4 | O=C1C(N2CC2)=CC(=O)c2c1c(CO)c1n2CC2CC12 (stereo not drawn) | 0.965 | 0.073 | 13.2 | –
5 | COC1=CC(=O)c2c(c(COC(N)=O)c(C3CC3)n2C)C1=O | 29 | 0.44 | 65.9 | –
6 | COC(=O)c1c2c(n(C)c1C1CC1)C(=O)C=C(OC)C2=O | 103.5 | 59.8 | 1.7 | –
7 | Cc1c(CO)c2c(n1C)C(=O)C=C(N1C(C)C1C)C2=O (stereo not drawn) | 202 | 14.2 | 14.2 | –
8 | COC1=CC(=O)c2c(c(C)c(C(C)C)n2C)C1=O | 1.236 | 0.657 | 1.88 | –
9 | COC1=CC(=O)c2c(c(CO)c3n2CC2CC32)C1=O (stereo not drawn) | 108.4 | 60.6 | 1.8 | –
10 | Cn1cc(CO)c2c1C(=O)C=C(N1CC1)C2=O | 0.153 | 0.0086 | 15.4 | –
11 | COC(=O)c1c2c(n(C)c1C(C)C)C(=O)C=C(OC)C2=O | 150 | 150 | 1 | –
12 | CO[C@@]12[C@H](COC(N)=O)C3=C(C(=O)C(C)=C(N)C3=O)N1C[C@@H]1N[C@@H]12 [MITOMYCIN] | 0.8 | 0.4 | – | –
13 | CC(C)c1c(CO)c2c(n1C)C(=O)C=C(N1CC1C)C2=O (stereo not drawn) | 127.8 | 13.9 | 9.2 | –
14 | Cc1c(CO)c2c(n1C)C(=O)C=C(N1CC1C)C2=O (stereo not drawn) | 94 | 0.5 | 188 | MTD (Mus musculus [4]): 90 mg/kg; MTD (Mus musculus [5]): 90 mg/kg; Mean relative surviving fraction (Mus musculus [6]): 0.15; Mean relative surviving fraction (Mus musculus [7]): 0.02; Mean relative surviving fraction (Mus musculus [8]): <0.0001; MTD (Mus musculus [9]): 90 mg/kg; MTD (Mus musculus [10]): 90 mg/kg; Mean relative surviving fraction (Mus musculus [11]): 0.008; MTD (Mus musculus [12]): 90 mg/kg; Mean relative surviving fraction (Mus musculus [13]): <0.0001; Mean relative surviving fraction (Mus musculus [14]): 0.005; MTD (Mus musculus [15]): 90 mg/kg
15 | COC1=CC(=O)c2c(c(CO)c(C3CC3)n2C)C1=O | 540 | 820 | 0.65 | –
16 | CC(C)c1c(CO)c2c(n1C)C(=O)C=C(N1CC1)C2=O | 25.7 | 0.79 | 32.5 | –
17 | COC1=CC(=O)c2c(c(COC(N)=O)c(C(C)C)n2C)C1=O | 20.9 | 0.117 | 179 | –

Row | Compound | C50 (V79 [1]) [µM] | C50 (V79 [2]) [µM] | selectivity ratio [3] | further results
18 | Cn1c2c(c(CO)c1C1CC1)C(=O)C(N1CC1)=CC2=O | 0.603 | 0.0058 | 104 | MTD (Mus musculus [16]): 100 mg/kg; MTD (Mus musculus [17]): 100 mg/kg; MTD (Mus musculus [18]): 100 mg/kg; MTD (Mus musculus [19]): 100 mg/kg
19 | COC1=CC(=O)c2c(c(CO)c(C(C)C)n2C)C1=O | 800 | 200 | 4 | –
20 | CC1CN1C1=CC(=O)c2c(c(COC(N)=O)c(C3CC3)n2C)C1=O (stereo not drawn) | 12.5 | 0.459 | 27.2 | –
21 | Cn1c2c(c(CO)c1C1CCCCC1)C(=O)C(N1CC1)=CC2=O | 34.5 | 0.93 | 37 | –
22 | Cc1c(CO)c2c(n1C)C(=O)C=C(N1CC1)C2=O | 0.149 | 0.0116 | 12.8 | –
23 | Cn1c2c(c(COC(N)=O)c1C1CC1)C(=O)C(N1CC1)=CC2=O | 3.33 | 0.074 | 45 | –
24 | Cc1c(CO)c2c(n1C)C(=O)C=C(NCC(C)(C)O)C2=O | 1260 | 500 | 2.5 | –
25 | COC1=CC(=O)c2c(c(COC(N)=O)cn2C)C1=O | 3.1 | 0.037 | 83.8 | –
26 | Cc1c2c(n(C)c1C(C)C)C(=O)C=C(N1CC1)C2=O | – | – | – | selectivity ratio [20]: 1.77; C50 (V79 [21]): 0.333 µM; C50 (V79 [22]): 0.188 µM
27 | Cn1cc(COC(N)=O)c2c1C(=O)C=C(N1CC1)C2=O | 0.00019 | 0.00013 | 1.46 | –
28 | CC(C)c1c(COC(N)=O)c2c(n1C)C(=O)C=C(N1CC1C)C2=O (stereo not drawn) | 20.6 | 0.87 | 23.7 | –
29 | Cn1c(/C=C/CO)c(CO)c2c1C(=O)C=C(N1CC1)C2=O [APAZIQUONE] | 0.19 | 0.0038 | 50.3 | –
30 | CC(C)c1c(COC(N)=O)c2c(n1C)C(=O)C=C(N1CC1)C2=O | 47.5 | 5.46 | 8.7 | –
31 | COC(=O)c1c2c(n(C)c1C1CC1)C(=O)C=C(N1CC1)C2=O | 1.72 | 0.93 | 1.8 | –
32 | COC1=CC(=O)c2c(c(CO)c(C)n2C)C1=O | 1077 | 284.8 | 3.78 | –
33 | COC1=CC(=O)c2c(c(CO)cn2C)C1=O | 220 | 240 | 0.92 | –

From ChEMBL document CHEMBL1130096, “2-Cyclopropylindoloquinones and their analogues as bioreductively activated antitumor agents: structure-activity in vitro and efficacy in vivo” (J Med Chem, 1997)
